Test results reported in ChEMBL document CHEMBL5042515, “Design and Evaluation of a Novel Peptide-Drug Conjugate Covalently Targeting SARS-CoV-2 Papain-like Protease” (J Med Chem, 2022).
The source made the active and inactive calls. No cut-off for these calls is given here. *1 amine or outer side, *2 acyl side, *3 side chain or, on linkers, in order; H or OH if unused. Where a SMILES comes first, the peptide text is derived from it. Bridges are numbered along the chain shown (N, C = ends). [ ]: non-standard residue; d: D form. The star is where a group is joined. Met(S-mXyl) = C[S+](CC[C@H](N[*:1])C(=O)[*:2])Cc1cccc(C[*:3])c1; 5FAM = O=C1OC2(c3ccc(O)cc3Oc3cc(O)ccc32)c2ccc(C(=O)*)cc21; X2 = C[S+](CC[C@@H](N[*:1])C(=O)[*:2])Cc1cccc(C[*:3])c1; X1 = Cc1ccc(N*)cc1C(=O)NC(C)c1cccc2ccccc12

Legend:
[1] = Hemolytic activity against mouse erythrocyte at 0 to 60 uM for 1.5 hrs by microplate reader analysis; assay type: toxicity, cell-based; settings: dose 0-60 µM
In short: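 Fresh mouse erythrocytes washed and resuspended in PBS at 10^8/mL, then exposed to serial dilutions starting at 60 μM for 1.5 h at 37 °C. Supernatant hemoglobin read by absorbance. 0.1% Triton X-100 used as 100% control and PBS as blank; % hemolysis calculated relative to both.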

[2] = Inhibition of SARS-CoV PLpro using LRGG-ACC as substrate preincubated for 60 mins followed by substrate addition and measured for 30 mins by enzymatic assay; parameters: species or system Severe acute respiratory syndrome-related coronavirus
[3] = target: Replicase polyprotein 1ab (Middle East respiratory syndrome-related coronavirus (isolate UnitedKingdom/H123990006/2012) (Betacoronavirus England 1) (Humancoronavirus EMC)) (UniProt K9N7C7); experiment: Inhibition of MERS PLpro using LRGG-ACC as substrate upto 1000 uM preincubated for 60 mins followed by substrate addition and measured for 30 mins by enzymatic assay; settings: dose microM <=1000, time 90.0 min
A549 = experiment: Cytotoxicity against human A549 cells assessed as inhibition of cell growth at 1.56 to 100 uM incubated for 24 hrs by MTT assay; assay type: toxicity, cell-based; settings: a549, 24 h, dose 1.56-100 µM
In short: (§1)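 A549 (RPMI-1640) or 293T (DMEM) cells with 10% FBS, plated overnight, then treated 24 h at 1.56–100 μM in medium with 5% FBS. MTT (5 mg/mL reagent) added for 4 h at 37 °C, dissolved in DMSO, absorbance read at 490 nm. DMSO-only control; at least three independent measurements.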

HEK-293T [4] = experiment: Cytotoxicity against HEK293T cells assessed as inhibition of cell growth at 1.56 to 100 uM incubated for 24 hrs by MTT assay; assay type: toxicity, cell-based; settings: human, dose 1.56-100 µM; in short: as §1
HEK293T = experiment: Covalent binding affinity to SARS-CoV-2 PLpro spiked in HEK293T cells lysate at 10 uM incubated for 1 hr by SDS gel analysis; assay type: subcellular; settings: Severe acute respiratory syndrome coronavirus 2
In short: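 293T cell lysate (300 μg protein) spiked with PLpro (5 μM), then treated with 10 μM FAM-labeled peptide. Labeling read as fluorescent bands on gel.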

[5] = system: Severe acute respiratory syndrome coronavirus 2; experiment: Binding affinity to SARS-CoV-2 PLpro assessed as covalent bond formation at 10 uM incubated for 1 hr by SDS-PAGE analysis
In short: (§2)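 FAM-labeled peptides (10 μM) incubated with purified SARS-CoV-2 PLpro (5 μM) in PBS for 1 h. Covalent adduct detected by SDS gel analysis.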

[6] = system: Severe acute respiratory syndrome coronavirus 2; experiment: Binding affinity to SARS-CoV-2 PLpro assessed as covalent bond formation at Cys111 at 10 uM incubated for 1 hr by SDS-PAGE analysis
[7] = system: Severe acute respiratory syndrome coronavirus 2; experiment: Inhibition of SARS-CoV-2 PLpro using LRGG-ACC as substrate at <=1000 uM preincubated for 60 mins followed by substrate addition and measured for 30 mins by enzymatic assay; settings: dose microM <=1000, time 90.0 min
In short: (§3)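 Recombinant His-tagged SARS-CoV-2 PLpro (E. coli BL21(DE3), Ni-NTA then gel filtration) at 0.1 μM, preincubated 1 h at 37 °C with inhibitor diluted from 800 μM. Buffer: 50 mM HEPES pH 7.4, 0.1 mg/mL BSA, 5 mM DTT. Ac-LRGG-ACC substrate at 1 μM final. Fluorescence read at ex 355/em 460 nm for 30 min, at least three times; IC50 from curve fitting.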

[8] = system: Severe acute respiratory syndrome coronavirus 2; experiment: Covalent binding affinity to SARS-CoV-2 PLpro Cys111 at 30 uM for 4 hrs by In-gel trypsin digestion based MS-MS analysis
In short: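 Peptide (30 μM) with PLpro (5 μM) in Tris buffer, 37 °C, 4 h. Conjugate band excised from 15% SDS-PAGE, destained with ammonium bicarbonate/acetonitrile and trypsin-digested overnight at 16 °C. Peptides extracted in 50% acetonitrile/0.5% formic acid for MS/MS mapping of the modified residue.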

[9] = system: Severe acute respiratory syndrome coronavirus 2; experiment: Covalent binding affinity to SARS-CoV-2 PLpro by SDS-PAGE analysis
[10] = system: Severe acute respiratory syndrome coronavirus 2; experiment: Covalent binding affinity to SARS-CoV-2 PLpro assessed as reaction efficiency at 0 to 25 uM for 2 hrs by SDS-PAGE analysis; settings: dose 0-25 µM
In short: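 Purified SARS-CoV-2 PLpro (5 μM) incubated with peptide at 0, 2.5, 5, 10, 15, 20 and 25 μM in PBS (pH 7.4, 37 °C). Conjugation resolved on 15% SDS-PAGE.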

[11] = Inhibition of SARS-CoV-2 PLpro using LRGG-ACC as substrate preincubated for 60 mins followed by substrate addition and measured for 30 mins by enzymatic assay; parameters: species or system Severe acute respiratory syndrome coronavirus 2; in short: as §3
[12] = system: Severe acute respiratory syndrome-related coronavirus; experiment: Inhibition of SARS-CoV PLpro using LRGG-ACC as substrate at <=1000 uM preincubated for 60 mins followed by substrate addition and measured for 30 mins by enzymatic assay; settings: dose microM <=1000, time 90.0 min
HEK-293T [13] = experiment: Antiviral activity against HEK293T cells co-transfected with plasmids encoding Myc-tagged ISG15, E1/E2/E3 ubiquitin ligases, SARS-CoV-2 PLpro fused with EGFP assessed as recovery of intracellular ISGylation level incubated for 24 hrs by immunoblot analysis; assay type: functional, cell-based; settings: Homo sapiens
In short: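 HEK293T cells co-transfected with Myc-ISG15, E1/E2/E3 ligases and EGFP-fused SARS-CoV-2 PLpro, then kept 24 h at 37 °C in DMEM with 5% FBS plus conjugate. Lysates BCA-normalised, 30 μg per lane. Western blot probed with anti-ISG15, anti-GFP and anti-GAPDH (1:1000), ECL detection.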

HEK-293T [14] = experiment: Antiviral activity in HEK293T cells co-transfected with plasmids encoding Renilla luciferase, Firefly luciferase is driven by IFN-beta promoter, MAVS assessed as recovery of suppressed IFN-beta promoter activity at 10 to 100 uM by Dual-Luciferase reporter assay relative to control; assay type: functional, cell-based; settings: Homo sapiens, dose 10-100 µM
In short: (§4)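 HEK293T cells co-transfected with Renilla luciferase reference, IFN-β promoter-driven firefly luciferase, MAVS and SARS-CoV-2 PLpro, then treated with conjugate. Activity scaled to the ISG15-plasmid positive control set as 100%; blank plasmid as negative control; unpaired two-tailed t-test.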

[15] = Drug uptake in human HeLa cells at 10 uM for 4 hrs by tryphan blue staining based flow cytometry relative to control; assay type: ADME, cell-based
[16] = system: Severe acute respiratory syndrome coronavirus 2; experiment: Covalent binding affinity to SARS-CoV-2 PLpro assessed as reaction efficiency at 10 uM for 1 hr by SDS-PAGE analysis; in short: as §2
[17] = system: Severe acute respiratory syndrome coronavirus 2; experiment: Covalent binding affinity to SARS-CoV-2 PLpro assessed as reaction efficiency at 10 uM and incubated for 0.5 to 4 hrs by SDS-PAGE analysis; settings: time 0.5-4 hrs, TDE = time-dependent effect
In short: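 Peptide (10 μM) with purified SARS-CoV-2 PLpro (5 μM) in PBS, pH 7.4, 37 °C, sampled at 0.5, 1, 2, 3 and 4 h. Conjugate band resolved on 15% SDS-PAGE.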

HEK-293T [18] = experiment: Antiviral activity in HEK293T cells co-transfected with plasmids encoding Renilla luciferase, Firefly luciferase is driven by IFN-beta promoter, MAVS assessed as recovery of suppressed IFN-beta promoter activity at 100 uM by Dual-Luciferase reporter assay; assay type: functional, cell-based; settings: Homo sapiens; in short: as §4

Cc1ccc(N)cc1C(=O)NC(C)c1cccc2ccccc12 (stereo not drawn)
Activity [1]: Non-Toxic | IC50 [2]: 2.6 µM | inhibition [3]: inactive | Activity (A549): Non-Toxic | Activity (HEK-293T [4]): Non-Toxic

Cc1ccc(NC(=O)CC[C@H](NC(=O)c2ccc3c(c2)C(=O)OC32c3ccc(O)cc3Oc3cc(O)ccc32)C(=O)N[C@H]2CSCc3cccc(c3)C[S+](C)CC[C@@H](C(=O)O)NC(=O)CNC(=O)[C@H](CCCNC(=N)N)NC(=O)[C@H](CC(C)C)NC2=O)cc1C(=O)NC(C)c1cccc2ccccc12 (stereo partly drawn) (5FAM-E(X1)CLRG[Met(S-mXyl)]-OH; thioether 2-6)
Activity (HEK293T): Active

Cc1ccc(NC(=O)CC[C@H](NC(=O)c2ccc3c(c2)C(=O)OC32c3ccc(O)cc3Oc3cc(O)ccc32)C(=O)N[C@H]2CC[S+](C)Cc3cccc(c3)CSC[C@@H](C(=O)O)NC(=O)CNC(=O)[C@H](CCCNC(=N)N)NC(=O)[C@H](CC(C)C)NC2=O)cc1C(=O)NC(C)c1cccc2ccccc12 (stereo partly drawn) (5FAM-E(X1)[Met(S-mXyl)]LRGC-OH; thioether 2-6)
Activity (HEK293T): Active

CC(C)C[C@@H]1NC(=O)[C@@H](N)CSCc2cccc(c2)C[S+](C)CC[C@@H](C(=O)O)NC(=O)CNC(=O)[C@H](CCCNC(=N)N)NC1=O (stereo partly drawn) (H-CLRG[Met(S-mXyl)]-OH; thioether 1-5)
Activity [5]: Active | Activity [6]: Active | inhibition [7]: inactive

C[S+]1CC[C@@H](C(=O)O)NC(=O)CNC(=O)CNC(=O)[C@H](CCCNC(=N)N)NC(=O)[C@@H](N)CSCc2cccc(c2)C1 (stereo partly drawn) (H-CRGG[Met(S-mXyl)]-OH; thioether 1-5)
Activity [5]: Active | Activity [6]: Active | inhibition [7]: inactive

Cc1ccc(NC(=O)CC[C@H](N)C(=O)N[C@H]2CSCc3cccc(c3)C[S+](C)CC[C@@H](C(=O)O)NC(=O)CNC(=O)[C@H](CCCNC(=N)N)NC(=O)[C@H](CC(C)C)NC2=O)cc1C(=O)NC(C)c1cccc2ccccc12 (stereo partly drawn) (H-E(X1)CLRG[Met(S-mXyl)]-OH; thioether 2-6)
Activity [1]: Non-Toxic | Activity [8]: Active | Activity [9]: Active | Activity [10]: Dose-Dependent Effect | IC50 [11]: 8.63 µM | inhibition [12]: Active | inhibition [3]: inactive | Activity (HEK-293T [13]): Dose-Dependent Effect | Activity (HEK-293T [14]): Dose-Dependent Effect | Activity (A549): Non-Toxic | Activity (HEK-293T [4]): Non-Toxic | Drug uptake [15]: Active

Cc1ccc(NC(=O)CC[C@H](N)C(=O)N[C@@H](CC(C)C)C(=O)N[C@@H](CCCNC(=N)N)C(=O)NCC(=O)NCC(=O)O)cc1C(=O)NC(C)c1cccc2ccccc12 (stereo partly drawn) (H-E(X1)LRGG-OH)
Activity [9]: inactive | IC50 [11]: 15.4 µM | inhibition [12]: inactive | inhibition [3]: inactive | Drug uptake [15]: Active

Cc1ccc(NC(=O)CC[C@H](N)C(=O)N[C@H]2CC[S+](C)Cc3cccc(c3)CSC[C@@H](C(=O)O)NC(=O)CNC(=O)[C@H](CCCNC(=N)N)NC(=O)[C@H](CC(C)C)NC2=O)cc1C(=O)NC(C)c1cccc2ccccc12 (stereo partly drawn) (H-E(X1)[Met(S-mXyl)]LRGC-OH; thioether 2-6)
Activity [1]: Non-Toxic | Activity [9]: Active | Activity [10]: Dose-Dependent Effect | Activity [16]: Active | Activity [17]: Tde | IC50 [11]: 7.4 µM | IC50 [2]: 3.43 µM | inhibition [3]: inactive | Activity (HEK-293T [13]): Dose-Dependent Effect | Activity (HEK-293T [18]): inactive | Activity (A549): Non-Toxic | Activity (HEK-293T [4]): Non-Toxic | Drug uptake [15]: Active

CC(C)C[C@H](N)C(=O)N[C@H]1CSCc2cccc(c2)C[S+](C)CC[C@H](C(=O)O)NC(=O)CNC(=O)CNC1=O (stereo partly drawn) (H-LCGG[X2]-OH; thioether 2-5)
inhibition [7]: inactive

CC(C)C[C@H](N)C(=O)N[C@@H](CCCNC(=N)N)C(=O)NCC(=O)NCC(=O)N[C@H]1CSCc2cccc(c2)C[S+](C)CC[C@@H](C(=O)O)NC(=O)[C@H](C)NC(=O)[C@H](C)NC(=O)[C@H](C)NC1=O (stereo partly drawn) (H-LRGGCAAA[Met(S-mXyl)]-OH; thioether 5-9)
Activity [5]: Active | Activity [6]: Active | inhibition [7]: inactive

CC(C)C[C@H](N)C(=O)N[C@@H](CCCNC(=N)N)C(=O)NCC(=O)NCC(=O)N[C@H]1CC[S+](C)Cc2cccc(c2)CSC[C@@H](C(=O)O)NC(=O)[C@H](C)NC(=O)[C@H](C)NC(=O)[C@H](C)NC1=O (stereo partly drawn) (H-LRGG[Met(S-mXyl)]AAAC-OH; thioether 5-9)
Activity [5]: Active | inhibition [7]: inactive

CC(C)C[C@H](N)C(=O)N[C@H]1CC[S+](C)Cc2cccc(c2)CSC[C@@H](C(=O)O)NC(=O)CNC(=O)CNC1=O (stereo partly drawn) (H-L[Met(S-mXyl)]GGC-OH; thioether 2-5)
inhibition [7]: inactive

CC(C)C[C@@H]1NC(=O)[C@@H](N)CC[S+](C)Cc2cccc(c2)CSC[C@@H](C(=O)O)NC(=O)CNC(=O)[C@H](CCCNC(=N)N)NC1=O (stereo partly drawn) (H-[Met(S-mXyl)]LRGC-OH; thioether 1-5)
inhibition [7]: inactive

C[S+]1CC[C@H](N)C(=O)N[C@@H](CCCNC(=N)N)C(=O)NCC(=O)NCC(=O)N[C@H](C(=O)O)CSCc2cccc(c2)C1 (stereo partly drawn) (H-[Met(S-mXyl)]RGGC-OH; thioether 1-5)
Activity [5]: Active | inhibition [7]: inactive
